From ChEMBL document CHEMBL3352013, “The design and synthesis of potent and selective inhibitors of Trypanosoma brucei glycogen synthase kinase 3 for the treatment of human african trypanosomiasis” (J Med Chem, 2014)

Tests used:
[1] = Inhibition of Trypanosoma brucei GSK3 using biotinylated GSP2 substrate by flashplate assay
Outline: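 Radiometric Flashplate assay: 2.5 nM TbGSK3 short, 1 μM biotinylated GSP2, 1 μM ATP plus [γ-33P]-ATP. 10-point titration 30 μM to 0.3 nM final, 1% DMSO. IC50 averaged over two or more experiments; standard GW8510 used for reproducibility (MSR).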

[2] = target: Glycogen synthase kinase-3 (Homo sapiens, UniProt P49840+P49841); assay: Inhibition of human GSK3 using biotinylated GSP2 substrate by flashplate assay; format: protein assay
[3] = Selectivity ratio, ratio of IC50 for human GSK3 to IC50 Trypanosoma brucei GSK3
[4] = target: CDK2/Cyclin A2 (Homo sapiens, UniProt P24941); assay: Inhibition of human CDK2/cyclin A using Biotin-C6-PKTPKKAKKL substrate; format: protein-complex assay
[5] = Selectivity ratio, ratio of IC50 for human CDK2/cyclin A to IC50 for Trypanosoma brucei GSK3
[6] = test system: Trypanosoma brucei brucei; assay: Trypanocidal activity against bloodstream stage of Trypanosoma brucei brucei assessed as inhibition of proliferation after 72 hrs; format: functional, organism-based
Outline: (§1)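 Resazurin viability assay: 2 × 10³ cells/well (MRC5 in MEM + 10% FBS; bloodstream-form T. b. brucei in appropriate medium), compounds 50 μM to 0.5 nM, 37 °C, 5% CO₂ for 69 h, then resazurin 50 μM final for further 4 h; fluorescence read. Concentration giving 50% growth inhibition over 72 h; average of two or more experiments.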

[7] = test system: MRC5; assay: Cytotoxicity against human MRC5 cells assessed as growth inhibition after 72 hrs; format: cell-based; settings: MRC5, 72 h; outline: as §1

COc1cccc(OC)c1C(=O)Nc1c[nH]nc1C(=O)NC1CCN(C(=O)OC(C)(C)C)CC1
IC50 [1]: 6 nM | IC50 [2]: 140 nM | Ratio IC50 [3]: 23 | IC50 [4]: 4700 nM | Ratio IC50 [5]: 780 | EC50 [6]: 12000 nM | EC50 [7]: > 50000 nM

CO[C@H]1CC[C@H](NC(=O)c2n[nH]cc2NC(=O)C2CCOCC2)CC1
IC50 [1]: 690 nM | IC50 [2]: 8 nM | Ratio IC50 [3]: 0.0012 | IC50 [4]: 380 nM | Ratio IC50 [5]: 0.55 | EC50 [6]: 32000 nM | EC50 [7]: > 50000 nM

COc1cccc(OC)c1C(=O)Nc1c[nH]nc1C(=O)NCCN1CCOCC1
IC50 [1]: 54 nM | IC50 [2]: 630 nM | Ratio IC50 [3]: 12 | IC50 [4]: > 10000 nM | Ratio IC50 [5]: > 190 | EC50 [6]: > 50000 nM | EC50 [7]: > 50000 nM

COC(=O)c1n[nH]cc1NC(=O)c1c(OC)cccc1OC
IC50 [1]: 520 nM | IC50 [2]: 4500 nM | Ratio IC50 [3]: 8.7 | IC50 [4]: > 10000 nM | Ratio IC50 [5]: > 19 | EC50 [6]: > 50000 nM | EC50 [7]: > 50000 nM

CO[C@H]1CC[C@H](NC(=O)c2n[nH]cc2NC(=O)Cc2c(Cl)cccc2Cl)CC1
IC50 [1]: 230 nM | IC50 [2]: 200 nM | Ratio IC50 [3]: 0.87 | IC50 [4]: 290 nM | Ratio IC50 [5]: 1.3 | EC50 [6]: 7300 nM | EC50 [7]: 3100 nM

CCc1ccccc1C(=O)Nc1c[nH]nc1C(=O)N[C@H]1CC[C@H](OC)CC1
IC50 [1]: 53 nM | IC50 [2]: 20 nM | Ratio IC50 [3]: 0.38 | IC50 [4]: 70 nM | Ratio IC50 [5]: 1.3 | EC50 [6]: 2800 nM | EC50 [7]: 3400 nM

COc1cc(OC)c(C(=O)Nc2c[nH]nc2C(=O)N[C@H]2CC[C@H](OC)CC2)c(OC)c1
IC50 [1]: 3 nM | IC50 [2]: 90 nM | Ratio IC50 [3]: 30 | IC50 [4]: 3100 nM | Ratio IC50 [5]: 1000 | EC50 [6]: 5900 nM | EC50 [7]: > 50000 nM

COc1cccc(OC)c1C(=O)Nc1c[nH]nc1C(=O)NC1CCCCC1
IC50 [1]: 1 nM | IC50 [2]: 50 nM | Ratio IC50 [3]: 50 | IC50 [4]: 1200 nM | Ratio IC50 [5]: 1200 | EC50 [6]: 4100 nM | EC50 [7]: 35000 nM

COc1cccc(OC)c1C(=O)Nc1c[nH]nc1C(=O)NN1CCOCC1
IC50 [1]: 81 nM | IC50 [2]: 450 nM | Ratio IC50 [3]: 5.6 | IC50 [4]: > 10000 nM | Ratio IC50 [5]: > 120 | EC50 [6]: 50000 nM | EC50 [7]: > 50000 nM

CO[C@H]1CC[C@H](NC(=O)c2n[nH]cc2NC(=O)c2c(C)nc3ccccn23)CC1
IC50 [1]: 100 nM | IC50 [2]: 42 nM | Ratio IC50 [3]: 0.42 | IC50 [4]: 2200 nM | Ratio IC50 [5]: 22 | EC50 [6]: 2900 nM | EC50 [7]: 34000 nM

COc1cccc(OC)c1C(=O)Nc1c[nH]nc1C(=O)NCc1ccccn1
IC50 [1]: 15 nM | IC50 [2]: 320 nM | Ratio IC50 [3]: 21 | IC50 [4]: > 10000 nM | Ratio IC50 [5]: > 670 | EC50 [6]: 20000 nM | EC50 [7]: > 50000 nM

COc1cccc(OC)c1C(=O)Nc1c[nH]nc1C(=O)NC1CCN(Cc2ccccc2)C1 (configuration not stated)
IC50 [1]: 8 nM | IC50 [2]: 80 nM | Ratio IC50 [3]: 10 | IC50 [4]: > 10000 nM | Ratio IC50 [5]: > 1300 | EC50 [6]: 8900 nM | EC50 [7]: 38000 nM

COc1cccc(OC)c1C(=O)Nc1c[nH]nc1C(=O)NC1CCCCCC1
IC50 [1]: 1 nM | IC50 [2]: 20 nM | Ratio IC50 [3]: 20 | IC50 [4]: 2000 nM | Ratio IC50 [5]: 2000 | EC50 [6]: 4500 nM | EC50 [7]: 42000 nM

COc1cccc(OC)c1C(=O)Nc1c[nH]nc1C(=O)N[C@H]1CC[C@H](O)CC1
IC50 [1]: 2 nM | IC50 [2]: 70 nM | Ratio IC50 [3]: 35 | IC50 [4]: 1600 nM | Ratio IC50 [5]: 800 | EC50 [6]: 6400 nM | EC50 [7]: 34000 nM

CO[C@H]1CC[C@H](NC(=O)c2n[nH]cc2NC(=O)c2ncoc2-c2ccccc2)CC1
IC50 [1]: 920 nM | IC50 [2]: 5 nM | Ratio IC50 [3]: 0.0058 | IC50 [4]: 22000 nM | Ratio IC50 [5]: 24 | EC50 [6]: > 50000 nM | EC50 [7]: 28000 nM

COc1cccc(OC)c1C(=O)Nc1c[nH]nc1C(=O)NCCN1CCCC1
IC50 [1]: 320 nM | IC50 [2]: 660 nM | Ratio IC50 [3]: 2.1 | IC50 [4]: > 10000 nM | Ratio IC50 [5]: > 31 | EC50 [6]: > 50000 nM | EC50 [7]: > 50000 nM
